The values that follow come from publication PMC5494147 (Bioorganic & medicinal chemistry, 2017).

Each structure is given as a SMILES string.

In one assay the test system is HDAC11. The conditions noted are these: ref [5]–[6], [6c]; cited from earlier work.
A further assay deals with T1, HDAC10 (Homo sapiens, UniProt Q969S8).
T1 sequence (Q969S8 1-669): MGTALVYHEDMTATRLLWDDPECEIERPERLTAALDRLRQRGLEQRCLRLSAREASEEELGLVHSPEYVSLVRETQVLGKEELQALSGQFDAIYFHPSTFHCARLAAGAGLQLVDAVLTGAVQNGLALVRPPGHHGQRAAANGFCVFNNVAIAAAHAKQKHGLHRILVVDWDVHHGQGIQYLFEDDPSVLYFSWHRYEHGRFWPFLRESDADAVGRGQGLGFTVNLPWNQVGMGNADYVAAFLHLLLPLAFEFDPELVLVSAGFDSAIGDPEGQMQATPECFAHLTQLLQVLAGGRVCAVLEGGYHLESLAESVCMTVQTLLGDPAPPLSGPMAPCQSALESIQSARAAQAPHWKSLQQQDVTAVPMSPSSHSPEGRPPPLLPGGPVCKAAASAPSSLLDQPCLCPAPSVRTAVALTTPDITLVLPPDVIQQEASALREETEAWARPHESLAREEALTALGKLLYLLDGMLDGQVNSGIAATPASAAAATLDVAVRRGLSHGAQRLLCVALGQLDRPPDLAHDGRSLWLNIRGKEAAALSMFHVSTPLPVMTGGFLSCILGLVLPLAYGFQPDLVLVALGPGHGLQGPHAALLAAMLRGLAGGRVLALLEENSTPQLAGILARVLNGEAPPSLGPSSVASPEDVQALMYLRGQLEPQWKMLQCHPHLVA
As to conditions: among class II isoforms; ref [5]–[6], [6c]; cited from earlier work.

In assay [1] the test system is histone H3 (Lys9/14) acetylation in HCT116 cells. Nature of the assay: Immunoblot analysis of histone hyperacetylation. The format is cell-based. The conditions noted are these: HCT116, 8 h post-treatment. In short, it runs like this:
(§1)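 Cells grown in DMEM with 10% FBS at 37 °C, 5% CO2; 4 × 10^5 cells seeded and incubated overnight. Treated 8 h with test compound at 0–10 μM final or 1% EtOH vehicle. Whole-cell lysates normalised by BCA; equal protein run on SDS-PAGE, transferred to PVDF, probed with anti-acetyl histone H3 antibody and β-actin, chemiluminescent detection.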

Assay [2] has as its system histone H3 (Lys9/14) acetylation in MDA-MB-231 cells. Nature of the assay: Immunoblot analysis of histone hyperacetylation. The format is cell-based. The conditions noted are these: MDA-MB-231, 8 h post-treatment. Summed up: as §1
A further assay addresses T2, HDAC6 (Homo sapiens, UniProt Q9UBN7).
T2 sequence (Q9UBN7 1-1215): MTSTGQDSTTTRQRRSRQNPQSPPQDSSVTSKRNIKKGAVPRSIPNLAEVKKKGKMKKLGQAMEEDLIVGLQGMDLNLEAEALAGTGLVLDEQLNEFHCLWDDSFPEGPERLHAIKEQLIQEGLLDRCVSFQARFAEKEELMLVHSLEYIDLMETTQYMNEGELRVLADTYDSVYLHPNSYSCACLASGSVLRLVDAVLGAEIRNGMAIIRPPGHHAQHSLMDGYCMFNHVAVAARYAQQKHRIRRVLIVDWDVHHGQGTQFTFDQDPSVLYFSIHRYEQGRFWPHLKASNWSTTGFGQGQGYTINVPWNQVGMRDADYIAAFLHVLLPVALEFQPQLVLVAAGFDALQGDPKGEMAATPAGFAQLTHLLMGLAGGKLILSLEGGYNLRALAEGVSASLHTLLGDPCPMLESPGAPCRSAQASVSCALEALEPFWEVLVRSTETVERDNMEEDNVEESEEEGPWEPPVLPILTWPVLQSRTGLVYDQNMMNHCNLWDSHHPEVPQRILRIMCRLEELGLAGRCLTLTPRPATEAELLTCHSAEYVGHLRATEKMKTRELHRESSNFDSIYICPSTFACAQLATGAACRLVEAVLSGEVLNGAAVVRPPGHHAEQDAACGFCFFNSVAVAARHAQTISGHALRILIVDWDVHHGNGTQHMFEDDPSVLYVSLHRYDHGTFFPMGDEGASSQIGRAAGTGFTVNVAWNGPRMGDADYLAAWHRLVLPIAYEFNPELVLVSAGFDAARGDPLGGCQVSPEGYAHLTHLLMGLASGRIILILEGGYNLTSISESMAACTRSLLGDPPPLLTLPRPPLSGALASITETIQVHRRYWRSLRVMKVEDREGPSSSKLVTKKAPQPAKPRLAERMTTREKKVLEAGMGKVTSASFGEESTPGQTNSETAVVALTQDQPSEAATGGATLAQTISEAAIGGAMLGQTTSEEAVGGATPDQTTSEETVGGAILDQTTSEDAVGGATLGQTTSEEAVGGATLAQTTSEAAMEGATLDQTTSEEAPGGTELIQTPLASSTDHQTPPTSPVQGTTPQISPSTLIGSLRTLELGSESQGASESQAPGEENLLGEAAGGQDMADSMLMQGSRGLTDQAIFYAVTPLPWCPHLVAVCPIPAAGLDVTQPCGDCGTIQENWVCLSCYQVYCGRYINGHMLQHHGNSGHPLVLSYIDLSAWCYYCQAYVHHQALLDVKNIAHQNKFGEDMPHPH
As to conditions: relative to the strongly inhibited isoforms; ref [5]–[6], [6c]; cited from earlier work.

The next assay deals with T3, HDAC8 (Homo sapiens, UniProt Q9BY41).
T3 sequence (Q9BY41 1-377): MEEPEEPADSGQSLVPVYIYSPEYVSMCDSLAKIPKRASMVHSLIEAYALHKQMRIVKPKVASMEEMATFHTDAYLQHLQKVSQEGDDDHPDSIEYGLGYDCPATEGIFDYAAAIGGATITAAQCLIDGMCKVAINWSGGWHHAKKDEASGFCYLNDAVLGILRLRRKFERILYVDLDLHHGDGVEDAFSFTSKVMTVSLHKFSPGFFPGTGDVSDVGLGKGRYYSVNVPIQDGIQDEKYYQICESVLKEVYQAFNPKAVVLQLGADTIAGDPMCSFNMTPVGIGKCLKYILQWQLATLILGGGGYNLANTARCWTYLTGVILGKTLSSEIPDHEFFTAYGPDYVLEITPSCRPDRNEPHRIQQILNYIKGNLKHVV
The conditions noted are these: compared with HDACs 1–3; ref [5]–[6], [6c]; cited from earlier work.

The target in another assay is T4, HDAC isoform 7 (Homo sapiens, UniProt Q8WUI4).
T4 sequence (Q8WUI4 1-952): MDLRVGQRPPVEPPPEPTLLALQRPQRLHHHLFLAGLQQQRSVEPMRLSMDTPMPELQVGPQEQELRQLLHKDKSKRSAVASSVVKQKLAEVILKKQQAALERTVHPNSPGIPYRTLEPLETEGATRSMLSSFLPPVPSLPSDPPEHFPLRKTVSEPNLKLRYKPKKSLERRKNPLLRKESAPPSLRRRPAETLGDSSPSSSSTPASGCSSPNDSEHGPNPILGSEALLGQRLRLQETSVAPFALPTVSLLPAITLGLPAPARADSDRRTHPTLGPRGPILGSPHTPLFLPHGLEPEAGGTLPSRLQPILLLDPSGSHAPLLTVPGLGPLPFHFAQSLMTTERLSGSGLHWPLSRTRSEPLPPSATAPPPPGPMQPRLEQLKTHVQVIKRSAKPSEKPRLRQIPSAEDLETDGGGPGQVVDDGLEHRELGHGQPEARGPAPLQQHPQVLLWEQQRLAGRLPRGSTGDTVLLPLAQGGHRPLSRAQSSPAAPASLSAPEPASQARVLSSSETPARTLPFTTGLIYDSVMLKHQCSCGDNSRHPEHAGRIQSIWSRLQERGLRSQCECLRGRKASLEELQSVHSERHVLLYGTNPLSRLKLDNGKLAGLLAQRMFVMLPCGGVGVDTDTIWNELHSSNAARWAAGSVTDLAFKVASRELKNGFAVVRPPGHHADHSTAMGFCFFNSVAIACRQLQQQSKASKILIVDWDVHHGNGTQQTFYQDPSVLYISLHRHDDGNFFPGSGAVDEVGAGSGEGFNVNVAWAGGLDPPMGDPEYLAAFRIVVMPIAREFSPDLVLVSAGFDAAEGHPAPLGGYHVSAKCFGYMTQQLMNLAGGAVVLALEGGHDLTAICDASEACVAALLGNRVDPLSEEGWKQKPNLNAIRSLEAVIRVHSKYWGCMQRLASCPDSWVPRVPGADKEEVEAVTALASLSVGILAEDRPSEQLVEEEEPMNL
Nature of the assay: HDAC enzyme inhibitory assay. In kind it is biochemical. As to conditions: up to concentrations of 10 μM.

In the next assay the test system is sirtuins. Nature of the assay: HDAC enzyme inhibitory assay. In kind it is biochemical. As to conditions: up to concentrations of 10 μM.
In another assay the target is HDAC isoform 9 (Homo sapiens, UniProt Q9UKV0). In words: HDAC enzyme inhibitory assay. In kind it is biochemical. As to conditions: up to concentrations of 10 μM.
Chain of HDAC isoform 9 (Q9UKV0 whole entry, canonical isoform): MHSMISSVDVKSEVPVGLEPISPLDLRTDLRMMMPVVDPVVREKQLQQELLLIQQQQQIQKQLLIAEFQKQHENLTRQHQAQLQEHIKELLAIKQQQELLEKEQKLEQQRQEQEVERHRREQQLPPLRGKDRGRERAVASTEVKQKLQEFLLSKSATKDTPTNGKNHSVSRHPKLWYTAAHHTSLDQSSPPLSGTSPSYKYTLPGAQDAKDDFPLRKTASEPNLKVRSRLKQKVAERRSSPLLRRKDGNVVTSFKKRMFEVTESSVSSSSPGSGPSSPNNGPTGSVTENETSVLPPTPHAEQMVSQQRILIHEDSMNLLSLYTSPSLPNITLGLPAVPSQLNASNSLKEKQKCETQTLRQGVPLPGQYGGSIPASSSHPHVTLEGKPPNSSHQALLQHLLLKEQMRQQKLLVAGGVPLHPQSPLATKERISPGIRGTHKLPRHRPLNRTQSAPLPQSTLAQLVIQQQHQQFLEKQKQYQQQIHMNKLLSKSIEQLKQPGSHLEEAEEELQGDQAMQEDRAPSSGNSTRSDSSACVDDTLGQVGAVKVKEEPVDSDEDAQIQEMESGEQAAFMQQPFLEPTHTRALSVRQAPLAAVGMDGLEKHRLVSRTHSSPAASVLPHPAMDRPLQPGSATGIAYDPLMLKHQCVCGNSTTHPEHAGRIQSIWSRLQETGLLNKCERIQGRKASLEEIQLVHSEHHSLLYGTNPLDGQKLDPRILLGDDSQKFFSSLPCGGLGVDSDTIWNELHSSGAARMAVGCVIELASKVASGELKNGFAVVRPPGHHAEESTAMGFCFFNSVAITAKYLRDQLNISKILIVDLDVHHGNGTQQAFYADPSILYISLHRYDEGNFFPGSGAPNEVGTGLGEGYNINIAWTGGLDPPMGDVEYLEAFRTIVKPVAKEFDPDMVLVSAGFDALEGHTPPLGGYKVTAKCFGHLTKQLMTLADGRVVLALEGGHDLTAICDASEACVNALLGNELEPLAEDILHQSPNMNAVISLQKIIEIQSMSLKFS
The target in a further assay is HDAC isoform 4 (Homo sapiens, UniProt P56524). Nature of the assay: HDAC enzyme inhibitory assay. In kind it is biochemical. As to conditions: up to concentrations of 10 μM.
Chain of HDAC isoform 4 (P56524 whole entry, canonical isoform): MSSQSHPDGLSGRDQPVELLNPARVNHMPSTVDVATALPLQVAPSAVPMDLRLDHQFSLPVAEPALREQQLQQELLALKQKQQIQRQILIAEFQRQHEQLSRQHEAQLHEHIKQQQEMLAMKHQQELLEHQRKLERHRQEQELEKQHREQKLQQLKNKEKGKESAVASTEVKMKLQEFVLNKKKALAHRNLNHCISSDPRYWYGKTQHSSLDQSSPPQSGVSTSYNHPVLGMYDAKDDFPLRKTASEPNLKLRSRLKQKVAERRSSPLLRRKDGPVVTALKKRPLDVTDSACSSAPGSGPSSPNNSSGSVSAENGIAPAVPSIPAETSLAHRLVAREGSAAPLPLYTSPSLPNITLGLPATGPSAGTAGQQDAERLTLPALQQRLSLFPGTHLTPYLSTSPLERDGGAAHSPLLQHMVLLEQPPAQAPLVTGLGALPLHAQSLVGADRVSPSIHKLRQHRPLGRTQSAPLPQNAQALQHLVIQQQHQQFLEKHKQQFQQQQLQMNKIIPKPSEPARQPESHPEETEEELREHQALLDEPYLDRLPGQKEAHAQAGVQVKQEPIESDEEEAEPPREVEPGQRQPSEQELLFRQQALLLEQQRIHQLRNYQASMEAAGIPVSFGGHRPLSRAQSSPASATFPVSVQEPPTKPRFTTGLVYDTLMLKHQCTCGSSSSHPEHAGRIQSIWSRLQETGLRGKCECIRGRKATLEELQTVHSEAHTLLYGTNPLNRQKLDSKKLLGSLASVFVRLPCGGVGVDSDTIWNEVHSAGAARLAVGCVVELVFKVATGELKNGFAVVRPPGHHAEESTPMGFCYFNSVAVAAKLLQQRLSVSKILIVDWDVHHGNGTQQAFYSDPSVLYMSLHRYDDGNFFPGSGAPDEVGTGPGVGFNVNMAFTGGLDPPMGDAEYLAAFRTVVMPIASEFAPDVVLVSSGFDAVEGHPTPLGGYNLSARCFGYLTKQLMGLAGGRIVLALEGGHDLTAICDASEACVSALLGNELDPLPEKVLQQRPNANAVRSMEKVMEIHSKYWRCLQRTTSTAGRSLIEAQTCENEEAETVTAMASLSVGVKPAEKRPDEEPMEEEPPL
The target in a further assay is T5, HDAC isoform 11 (Homo sapiens, UniProt Q96DB2).
T5 sequence (Q96DB2 1-347): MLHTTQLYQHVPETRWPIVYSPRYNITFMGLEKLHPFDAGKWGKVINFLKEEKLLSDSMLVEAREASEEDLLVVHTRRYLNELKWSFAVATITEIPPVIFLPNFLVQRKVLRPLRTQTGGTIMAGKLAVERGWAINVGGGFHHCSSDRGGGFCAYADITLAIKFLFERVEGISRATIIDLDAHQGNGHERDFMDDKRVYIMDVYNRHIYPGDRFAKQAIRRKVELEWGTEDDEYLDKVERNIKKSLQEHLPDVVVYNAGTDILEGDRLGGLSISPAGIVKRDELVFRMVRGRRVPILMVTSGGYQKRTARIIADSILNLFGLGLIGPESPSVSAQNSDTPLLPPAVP
Nature of the assay: HDAC enzyme inhibitory assay. In kind it is biochemical. The conditions noted are these: up to concentrations of 10 μM.

`CCCCCCCC(=O)SCC/C=C/[C@@H]1CC(=O)NCc2nc(cs2)C2=N[C@@](C)(CS2)C(=O)N[C@@H](C(C)C)C(=O)O1` [compound 5, largazole]: the HDAC11 inhibition entry in the assay with HDAC11 was “strongly inhibited”. Moreover, the “HDAC10 activity in vitro” value on HDAC10 is listed as “severely compromised”. Besides, the “histone H3 (Lys9/14) hyperacetylation” value in [1] and in [2] was “dose-dependent increase” each time. In addition, the “potency in vitro against HDAC6” value at HDAC6 is listed as “two orders of magnitude lower potency”. For the same compound, the HDAC8 inhibition result on HDAC8 was “inhibited to a much lesser extent”.
Take `CC(C)[C@@H]1NC(=O)[C@]2(C)CSC(=N2)c2csc(n2)CNC(=O)C[C@@H](/C=C/CCS)OC1=O` [compound 6, largazole thiol]: the “inhibitory activity against isoform 7” value against HDAC isoform 7 is “None of the compounds tested, including largazole thiol 6, showed any inhibitory activity”. Also, in the assay with sirtuins, the “inhibitory activity against sirtuins” value is “None of the compounds tested, including largazole thiol 6, showed any inhibitory activity”. Moreover, the “inhibitory activity against isoform 9” value on HDAC isoform 9 is recorded as “None of the compounds tested, including largazole thiol 6, showed any inhibitory activity”. Moreover, the “inhibitory activity against isoform 4” value against HDAC isoform 4 is reported as “None of the compounds tested, including largazole thiol 6, showed any inhibitory activity”. Further, the “inhibitory activity against isoform 11” value against HDAC isoform 11 is recorded as “None of the compounds tested, including largazole thiol 6, showed any inhibitory activity”.
`CC(C)[C@@H]1NC(=O)[C@]2(C)CSC(=N2)c2csc(n2)CNC(=O)C[C@@H](/C=C/CCC(=O)NO)OC1=O` [compound 7]: the “histone H3 (Lys9/14) hyperacetylation” value in [1] and in [2] was “dose-dependent increase” throughout.
Regarding `CC(C)[C@@H]1NC(=O)[C@]2(C)CSC(=N2)c2csc(n2)CNC(=O)C[C@@H](/C=C/CCSCCS)OC1=O` [compound 8], the “histone H3 (Lys9/14) hyperacetylation” value in [1] and in assay [2] was “dose-dependent increase” in each case.
